From ChEMBL document CHEMBL1127367, “Antiproliferative properties of polyamine analogues: a structure-activity study” (J Med Chem, 1994)

How the values were obtained:
[1] = biological target: T1, S-adenosylmethionine decarboxylase proenzyme 1 (Mus musculus) (UniProt P0DMN7); assay: Inhibition of S-Adenosyl-methionine decarboxylase (AdoMetDC) activity; assay type: functional; parameters: concentration or dose not given beside the values
T1 sequence (whole entry): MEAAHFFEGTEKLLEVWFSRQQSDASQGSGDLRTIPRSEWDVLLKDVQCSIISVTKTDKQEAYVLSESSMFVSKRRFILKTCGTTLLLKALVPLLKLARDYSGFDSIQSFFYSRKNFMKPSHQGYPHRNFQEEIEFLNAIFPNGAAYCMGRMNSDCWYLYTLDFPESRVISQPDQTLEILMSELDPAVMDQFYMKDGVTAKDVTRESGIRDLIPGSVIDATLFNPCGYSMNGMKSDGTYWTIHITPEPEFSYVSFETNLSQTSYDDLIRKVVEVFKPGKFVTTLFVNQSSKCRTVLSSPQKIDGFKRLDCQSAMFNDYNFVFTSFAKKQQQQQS

[2] = system: L1210; assay: In vitro inhibition of L1210 growth after 96 hours.; assay type: functional, cell-based; settings: Mus musculus, L1210, 96 h
In short: (§1)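 Log-phase L1210 cultures (0.5–1.0 × 10^5 cells/mL) treated with analogue diluted in sterile water and filter-sterilized. After 48 h, cells were reseeded and grown a further 48 h for the 96 h point. Cells counted by Coulter counter. % growth = (treated − inoculum)/(untreated − inoculum) × 100.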

[3] = system: L1210; assay: Compound level in L1210 cells after 48 hours of incubation at initial concentration of 0.3 uM is expressed as nmol/10e6 cells; assay type: functional, Mus musculus
In short: (§2)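 Murine L1210 leukemia cells were kept in logarithmic growth as a suspension in RPMI-1640 with 10% NuSerum, 2% HEPES-MOPS buffer and 1 mM aminoguanidine, at 37 °C under 5% CO2. Log-phase cells were exposed to the analogue for 48 h. Intracellular analogue content is reported per 10^6 cells.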

[4] = system: L1210; assay: Inhibition of radiolabeled spermidine uptake into L1210 cells in vitro.; assay type: functional, cell-based, Mus musculus
[5] = system: L1210; assay: Compound was evaluated for its impact on spermine levels after 48 hr at concentration 0.3 uM; assay type: functional, Mus musculus
In short: (§3)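 L1210 suspension cultures were grown in RPMI-1640 with 10% NuSerum, 2% HEPES-MOPS and 1 mM aminoguanidine (37 °C, 5% CO2). Log-phase cells were treated for 48 h, then washed twice in cold RPMI-1640 and pelleted. Pellets were extracted with 0.6 N perchloric acid, and supernatants were held at −20 °C until HPLC. Polyamine levels are given as % of untreated controls.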

[6] = system: L1210; assay: In vitro inhibition of L1210 growth after 48 hours.; assay type: functional, cell-based; settings: Mus musculus, L1210, 48 h; in short: as §1
[7] = system: L1210; assay: Compound was evaluated for its impact on spermine levels after 48 hr at concentration 1.5 uM; assay type: functional, Mus musculus
In short: (§4)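 Murine L1210 leukemia cells in log-phase suspension (RPMI-1640, 10% NuSerum, 2% HEPES-MOPS, 1 mM aminoguanidine, 37 °C, 5% CO2) exposed to analogue for 48 h. Cells washed twice in cold RPMI-1640, extracted with 0.6 N perchloric acid, and polyamines quantified by HPLC. Spermine is reported as % of untreated control.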

[8] = system: L1210; assay: Compound was evaluated for its impact on spermidine levels after 48 hr at concentration 1.5 uM; assay type: functional, Mus musculus; in short: as §3
[9] = biological target: Spermidine/spermine N(1)-acetyltransferase (SAT) (Mus musculus) (UniProt Q6P8J2+P48026); assay: […] spermidine/spermine N1-Acetyltransferase (SSAT) activity; assay type: functional; parameters: concentration or dose not given beside the values
Chain of Spermidine/spermine N(1)-acetyltransferase (SAT) (Mus musculus) (P48026 whole entry, looked up): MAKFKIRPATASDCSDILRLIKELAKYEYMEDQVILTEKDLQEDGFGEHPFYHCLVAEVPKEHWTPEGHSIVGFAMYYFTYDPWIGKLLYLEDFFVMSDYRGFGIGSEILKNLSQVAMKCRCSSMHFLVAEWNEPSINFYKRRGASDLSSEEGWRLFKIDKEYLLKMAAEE
Chain of Spermidine/spermine N(1)-acetyltransferase (SAT) (Mus musculus) (Q6P8J2 whole entry, looked up): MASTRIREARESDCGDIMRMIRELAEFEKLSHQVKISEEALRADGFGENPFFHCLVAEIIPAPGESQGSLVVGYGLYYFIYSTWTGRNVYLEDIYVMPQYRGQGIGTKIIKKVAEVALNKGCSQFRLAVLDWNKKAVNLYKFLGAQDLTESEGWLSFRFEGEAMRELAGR

[10] = biological target: T2, Ornithine decarboxylase (Mus musculus) (UniProt P00860); assay: Inhibition of ornithine decarboxylase (ODC) activity; assay type: functional; parameters: concentration or dose not given beside the values
T2 sequence (whole entry): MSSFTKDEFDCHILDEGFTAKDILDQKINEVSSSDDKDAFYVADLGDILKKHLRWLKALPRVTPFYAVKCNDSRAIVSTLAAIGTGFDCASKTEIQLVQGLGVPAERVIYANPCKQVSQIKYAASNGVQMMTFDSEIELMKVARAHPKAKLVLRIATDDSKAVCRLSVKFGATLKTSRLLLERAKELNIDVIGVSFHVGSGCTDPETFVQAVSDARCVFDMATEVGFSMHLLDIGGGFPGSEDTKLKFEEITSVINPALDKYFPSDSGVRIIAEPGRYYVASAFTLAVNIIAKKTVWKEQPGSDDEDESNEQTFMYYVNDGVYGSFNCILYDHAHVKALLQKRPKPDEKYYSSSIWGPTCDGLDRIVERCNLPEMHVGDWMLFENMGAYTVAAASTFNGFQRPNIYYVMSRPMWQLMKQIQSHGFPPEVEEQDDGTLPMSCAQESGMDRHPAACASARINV

[11] = system: L1210; assay: Compound was evaluated for its impact on putrescine (Put) levels after 48 hr at concentration 0.3 uM; assay type: functional, Mus musculus; in short: as §3
[12] = system: L1210; assay: Compound was evaluated for its impact on spermidine levels after 48 hr at concentration 0.3 uM; assay type: functional, Mus musculus; in short: as §3
[13] = system: L1210; assay: Compound was evaluated for its impact on putrescine (Put) levels after 48 hr at concentration 1.5 uM; assay type: functional, Mus musculus; in short: as §3
[14] = system: L1210; assay: Compound level in L1210 cells after 48 hours of incubation at initial concentration of 1.5 uM is expressed as nmol/10e6 cells; assay type: functional, Mus musculus; in short: as §2
[15] = system: L1210; assay: Compound level in L1210 cells after 48 hours of incubation at initial concentration of 70 uM is expressed as nmol/10e6 cells; assay type: functional, Mus musculus; in short: as §2
[16] = system: L1210; assay: Compound was evaluated for its impact on spermine levels after 48 hr at concentration 70 uM; assay type: functional, Mus musculus; in short: as §4
[17] = system: L1210; assay: Compound level in L1210 cells after 48 hours of incubation at initial concentration of 14 uM is expressed as nmol/10e6 cells; assay type: functional, Mus musculus; in short: as §2
[18] = system: L1210; assay: Compound was evaluated for its impact on spermine levels after 48 hr at concentration 14 uM; assay type: functional, Mus musculus; in short: as §4
[19] = system: L1210; assay: Compound was evaluated for its impact on putrescine (Put) levels after 48 hr at concentration 14 uM; assay type: functional, Mus musculus; in short: as §3
[20] = system: L1210; assay: Compound was evaluated for its impact on spermidine levels after 48 hr at concentration 70 uM; assay type: functional, Mus musculus; in short: as §3
[21] = system: L1210; assay: Compound was evaluated for its impact on putrescine (Put) levels after 48 hr at concentration 70 uM; assay type: functional, Mus musculus; in short: as §3
[22] = system: L1210; assay: Compound was evaluated for its impact on spermidine levels after 48 hr at concentration 14 uM; assay type: functional, Mus musculus; in short: as §3
[23] = system: L1210; assay: Compound was evaluated for its impact on spermine levels after 48 hr at concentration 10 uM; assay type: functional, Mus musculus; in short: as §4
[24] = system: L1210; assay: Compound was evaluated for its impact on spermidine levels after 48 hr at concentration 10 uM; assay type: functional, Mus musculus; in short: as §3
[25] = system: L1210; assay: Compound level in L1210 cells after 48 hours of incubation at initial concentration of 10 uM is expressed as nmol/10e6 cells; assay type: functional, Mus musculus; in short: as §2
[26] = system: L1210; assay: Compound was evaluated for its impact on putrescine (Put) levels after 48 hr at concentration 10 uM; assay type: functional, Mus musculus; in short: as §3
[27] = system: L1210; assay: Compound was evaluated for its impact on spermine levels after 48 hr at concentration 2 uM; assay type: functional, Mus musculus; in short: as §4
[28] = system: L1210; assay: Compound was evaluated for its impact on spermine levels after 48 hr at concentration 0.4 uM; assay type: functional, Mus musculus; in short: as §4
[29] = system: L1210; assay: Compound was evaluated for its impact on putrescine (Put) levels after 48 hr at concentration 0.4 uM; assay type: functional, Mus musculus; in short: as §3
[30] = system: L1210; assay: Compound was evaluated for its impact on putrescine (Put) levels after 48 hr at concentration 2 uM; assay type: functional, Mus musculus; in short: as §3
[31] = system: L1210; assay: Compound was evaluated for its impact on spermidine levels after 48 hr at concentration 0.4 uM; assay type: functional, Mus musculus; in short: as §3
[32] = system: L1210; assay: Compound was evaluated for its impact on spermidine levels after 48 hr at concentration 2 uM; assay type: functional, Mus musculus; in short: as §3
[33] = system: L1210; assay: Compound was evaluated for its impact on putrescine (Put) levels after 48 hr at concentration 100 uM; assay type: functional, Mus musculus
[34] = system: L1210; assay: Compound was evaluated for its impact on spermine […] levels after 48 hr at concentration 20 uM; assay type: functional, Mus musculus; in short: as §3
[35] = system: L1210; assay: Compound was evaluated for its impact on putrescine (Put) levels after 48 hr at concentration 20 uM; assay type: functional, Mus musculus; in short: as §3
[36] = system: L1210; assay: Compound was evaluated for its impact on spermine […] levels after 48 hr at concentration 100 uM; assay type: functional, Mus musculus; in short: as §3
[37] = system: L1210; assay: Compound was evaluated for its impact on spermidine levels after 48 hr at concentration 100 uM; assay type: functional, Mus musculus
[38] = system: L1210; assay: Compound was evaluated for its impact on spermidine levels after 48 hr at concentration 20 uM; assay type: functional, Mus musculus; in short: as §3
[39] = system: L1210; assay: Compound level in L1210 cells after 48 hours of incubation at initial concentration of 500 uM is expressed as nmol/10e6 cells; assay type: functional, Mus musculus; parameters: unit: nmol/10^6 cells
[40] = system: L1210; assay: Compound level in L1210 cells after 48 hours of incubation at initial concentration of 100 uM is expressed as nmol/10e6 cells; assay type: functional, Mus musculus; parameters: unit: nmol/10^6 cells
[41] = system: L1210; assay: Compound was evaluated for its impact on spermine levels after 48 hr at concentration 100 uM; assay type: functional, Mus musculus
[42] = biological target: T2, Ornithine decarboxylase (Mus musculus); assay: Effect of compound on ornithine decarboxylase (ODC) activity expressed as percent of untreated control for ODC (1 uM at 4 h(or 48h))
In short: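 L1210 cells exposed to 1 μM analogue for 4 h, or for 48 h in some cases. ODC activity measured as 14CO2 released from [14C]carboxyl-labeled L-ornithine and expressed as % of untreated control.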

[43] = system: L1210; assay: Compound was evaluated for its impact on spermine […] levels after 48 hr at concentration 10 uM; assay type: functional, Mus musculus; in short: as §3

Activity [1]	IC50 [2]	IC50 [6]	Activity [9]	Activity [10]	SMILES	Ki [4]	Polyamine [23]	Polyamine [24]	Polyamine [26]	Polyamine [33]	Polyamine [37]	further results
37%	80 nM	300 nM	370%	5%	CCNCCCCNCCCCNCCCNCC	8000 nM						Activity [3]: 0.27; Polyamine [5]: 65%; Polyamine [7]: 18%; Polyamine [8]: 0%; Polyamine [11]: 40%; Polyamine [12]: 47%; Polyamine [13]: 0%; Activity [14]: 0.64
41%	170 nM	14000 nM	110%	3%	CCNCCCCNCCCCNCCCCN	1100 nM						Activity [15]: 3.22; Polyamine [16]: 26%; Activity [17]: 2.99; Polyamine [18]: 26%; Polyamine [19]: 0%; Polyamine [20]: 0%; Polyamine [21]: 0%; Polyamine [22]: 0%
41%	70 nM	200 nM	140%	7%	CCNCCCCNCCCCNCCCCNCC [DIETHYLHOMOSPERMINE]	1400 nM	61%	0%	0%			Activity [25]: 2.94
81%	30 nM	400 nM		79%	CCNCCCCNCCCCNCCCCNC(C)(C)C	3000 nM	77%	10%	0%			Polyamine [27]: 63%; Polyamine [28]: 75%; Polyamine [29]: 133%; Polyamine [30]: 78%; Polyamine [31]: 96%; Polyamine [32]: 68%
78%	60 nM	20000 nM	130%	90%	CC(C)NCCCCNCCCCNCCCCNC(C)C	8100 nM				0%	7%	Polyamine [34]: 83%; Polyamine [35]: 0%; Polyamine [36]: 67%; Polyamine [38]: 17%
42%	2000 nM	> 100000 nM	1500%		CCNCCCNCCCNCCCNCC [BIS(ETHYL)NORSPERMINE]	17000 nM		14%	30%	0%	6%	Activity [39]: 1.59; Activity [40]: 2.44; Polyamine [41]: 30%; Activity [42]: 10%; Polyamine [43]: 31%
